Source: ChEMBL document CHEMBL1949587 (Bioorg Med Chem, 2012)
Calls of active or inactive are those of the source. The calls are words filed in the database; no cut-off is given here.

What was measured:
[1] = system: Huh-7; experiment: Antiproliferative activity against human HuH7 cells assessed as cell growth inhibition; type: cell-based
[2] = biological target: Glycogen synthase kinase-3 beta (Homo sapiens, UniProt P49841); experiment: Inhibition of GSK3-beta
[3] = Clearance in mouse liver microsome at 5 uM after 60 mins by LC-MS/MS analysis; type: ADME; settings: liver microsomes, read-out: CLH
Summary of the method: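 Test compound at 5 µM incubated with mouse liver microsomes, 1.0 mg protein/mL, in 50 mM potassium phosphate pH 7.4 at 37 °C. Started by adding NADPH generating system (glucose 6-phosphate 3.2 mM, β-NADP 2.6 mM, MgCl2 6.5 mM). Substrate depletion measured against internal standard. Intrinsic clearance is the first-order decay constant normalized to protein.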

[4] = system: CAPAN-1; experiment: Antiproliferative activity against human Capan1 cells assessed as cell growth inhibition; type: cell-based
[5] = system: Mus musculus; experiment: Toxicity in human Calu6 cells xenografted BALB/c mouse assessed as body weight change at 1 to 10 mg/kg, po qd for 11 days; type: organism-based, Calu-6; design: dose 1-10 mg/kg, route oral; settings: in vivo, 264 h
Summary of the method: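 Calu-6 xenografts (5.0 × 10⁶ cells s.c., female Balb/c nude mice). Once tumors reached 150 mm³, oral dosing once daily for 11 days at 1, 3 and 10 mg/kg. Body weight change recorded as percent over the treatment period.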

[6] = Oral bioavailability in nude mouse at 10 mg/kg by LC-MS/MS analysis; type: ADME, organism-based; settings: in vivo
Summary of the method: (§1)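 Female nude mice given single oral dose in DMSO/Cremophor EL/1% Tween 80 (1:1:8 v/v/v) by stomach sonde. Blood taken at 30 min, 1, 2, 4, 7 and 24 h (n = 2/time point). Plasma precipitated with CH3CN/MeOH plus internal standard, filtered, measured by LC-MS/MS (LLOQ 20 ng/mL). Parameters by non-compartmental analysis; CL given as CL/F.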

[7] = Apparent oral clearance in nude mouse at 30 mg/kg, po by LC-MS/MS analysis; type: ADME, organism-based; design: dose 30 mg/kg, route oral; settings: in vivo; summary of the method: as §1
[8] = system: A549; experiment: Antiproliferative activity against human A549 cells assessed as cell growth inhibition; type: cell-based
[9] = system: HUVEC; experiment: Antiangiogenic activity in HUVEC co-cultured with fibroblasts assessed as inhibition of capillary-like tube formation at 4 uM after 11 days by microscopic staining method relative to control; type: functional; settings: Homo sapiens, 264 h
Summary of the method: (§2)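 Commercial co-culture kit of HUVEC and fibroblasts, given compound at final 4 or 20 μM and held at 37 °C, 5% CO₂ for 11 days. Tubes fixed with 70% ethanol and stained for CD31, then photographed under a microscope. Tube area quantified by image analysis and inhibition calculated against control taken as 100%.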

[10] = system: ASPC1; experiment: Antiproliferative activity against human AsPC1 cells assessed as cell growth inhibition; type: cell-based
[11] = AUC (0 to 24 hrs) in nude mouse at 30 mg/kg, po by LC-MS/MS analysis; type: ADME, organism-based; design: time < 24 hr, dose 30 mg/kg, route oral; settings: plasma
[12] = system: NCI-H460; experiment: Antiproliferative activity against PTX-resistant human NCI-H460 cells assessed as cell growth inhibition; type: cell-based
[13] = biological target: Vascular endothelial growth factor receptor 2 (Homo sapiens, UniProt P35968); experiment: Inhibition of VEGFR2
[14] = system: HUVEC; experiment: Antiangiogenic activity in HUVEC assessed as inhibition of VEGF-induced cell proliferation after 4 days; type: functional, cell-based; settings: Homo sapiens, 96 h
Summary of the method: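 HUVECs maintained in RPMI1640 with 10% FCS, 50 μg/mL heparin and ECGS, then seeded at 3000 cells/well in RPMI1640 with 5% FCS and 20 ng/mL VEGF, with compound at serially diluted concentrations. Incubated at 37 °C, 5% CO₂. Read-out is Cell Counting Kit-8, absorbance at 450 nm. Inhibition = (1−T/C)×100 against untreated control.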

[15] = Antiproliferative activity against human IGROV1/T8 cells assessed as cell growth inhibition; type: cell-based; settings: IGROV-1
[16] = biological target: Tyrosine-protein kinase ABL1 (Homo sapiens, UniProt P00519); experiment: Inhibition of ABL
[17] = biological target: Insulin receptor (Homo sapiens, UniProt P06213); experiment: Inhibition of INSR
[18] = system: IGROV-1; experiment: Antiproliferative activity against human IGROV1 cells assessed as cell growth inhibition; type: cell-based
[19] = system: HUVEC; experiment: Antiangiogenic activity in HUVEC co-cultured with fibroblasts assessed as inhibition of capillary-like tube formation at 20 uM after 11 days by microscopic staining method relative to control; type: functional; settings: Homo sapiens, 264 h; summary of the method: as §2
[20] = system: CWR22R; experiment: Antiproliferative activity against human 22Rv1 cells assessed as cell growth inhibition; type: cell-based
[21] = biological target: Tyrosine-protein kinase Yes (Homo sapiens, UniProt P07947); experiment: Inhibition of YES
[22] = system: DLD-1; experiment: Antiproliferative activity against human DLD1 cells assessed as cell growth inhibition; type: cell-based
[23] = Antiproliferative activity against human KPL4 cells assessed as cell growth inhibition; type: cell-based
[24] = biological target: Tyrosine-protein kinase receptor UFO (Homo sapiens, UniProt P30530); experiment: Inhibition of AXL
[25] = system: MKN-45; experiment: Antiproliferative activity against human MKN45 cells assessed as cell growth inhibition; type: cell-based
[26] = biological target: Focal adhesion kinase 1 (Homo sapiens, UniProt Q05397); experiment: Inhibition of FAK
[27] = system: QG-56; experiment: Antiproliferative activity against human QG56 cells assessed as cell growth inhibition; type: cell-based
[28] = system: WiDr; experiment: Antiproliferative activity against human WiDr cells assessed as cell growth inhibition; type: cell-based
[29] = system: MCF7; experiment: Antiproliferative activity against human MCF7 cells assessed as cell growth inhibition; type: cell-based
[30] = system: Calu-6; experiment: Antitumor activity against human Calu6 cells xenografted in BALB/c mouse assessed as tumor growth inhibition at 150 mg/kg, po qd for 11 days in presence of sunitinib; type: functional, organism-based; design: dose 150 mg/kg
Summary of the method: (§3)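 Female Balb/c nude mice carried s.c. flank Calu-6 xenografts, 5.0×10⁶ cells in Hanks' solution. At 200 mm³, mice were randomized into 4 groups (n = 5): vehicle, 150 mg/kg, sunitinib 80 mg/kg, or both. Each group dosed orally once daily for 11 days. Volume = 1/2 × long × short². Inhibition from volume change against control.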

[31] = system: Calu-6; experiment: Antitumor activity against human Calu6 cells xenografted in BALB/c mouse assessed as tumor growth inhibition at 150 mg/kg, po qd for 11 days; type: functional, organism-based; design: dose 150 mg/kg; summary of the method: as §3
[32] = Oral bioavailability in nude mouse at 30 mg/kg by LC-MS/MS analysis; type: ADME, organism-based; settings: in vivo; summary of the method: as §1

Chain of Tyrosine-protein kinase receptor UFO (P30530 whole entry): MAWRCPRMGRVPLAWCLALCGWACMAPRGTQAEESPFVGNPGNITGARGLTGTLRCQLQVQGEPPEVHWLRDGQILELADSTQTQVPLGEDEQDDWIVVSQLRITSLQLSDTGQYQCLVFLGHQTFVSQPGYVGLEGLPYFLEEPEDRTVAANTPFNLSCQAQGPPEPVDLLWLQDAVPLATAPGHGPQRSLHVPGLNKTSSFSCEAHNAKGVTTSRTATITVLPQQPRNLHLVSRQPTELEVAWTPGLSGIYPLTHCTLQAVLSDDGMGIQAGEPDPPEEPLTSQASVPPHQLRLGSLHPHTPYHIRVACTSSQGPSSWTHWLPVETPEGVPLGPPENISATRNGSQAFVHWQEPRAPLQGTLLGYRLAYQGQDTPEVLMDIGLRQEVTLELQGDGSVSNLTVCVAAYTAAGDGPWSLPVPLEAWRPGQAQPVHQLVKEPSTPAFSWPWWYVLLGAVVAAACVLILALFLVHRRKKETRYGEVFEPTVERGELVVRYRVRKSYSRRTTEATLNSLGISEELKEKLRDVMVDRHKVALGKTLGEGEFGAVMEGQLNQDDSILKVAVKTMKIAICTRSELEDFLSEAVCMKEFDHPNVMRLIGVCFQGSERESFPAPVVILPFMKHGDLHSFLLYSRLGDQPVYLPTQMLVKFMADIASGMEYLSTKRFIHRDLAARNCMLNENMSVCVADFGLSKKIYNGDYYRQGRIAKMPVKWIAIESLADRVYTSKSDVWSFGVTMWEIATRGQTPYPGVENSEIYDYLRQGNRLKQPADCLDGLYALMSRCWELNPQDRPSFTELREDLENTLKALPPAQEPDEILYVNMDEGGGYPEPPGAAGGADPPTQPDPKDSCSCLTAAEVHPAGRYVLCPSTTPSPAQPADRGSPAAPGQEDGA
Chain of Tyrosine-protein kinase ABL1 (P00519 whole entry): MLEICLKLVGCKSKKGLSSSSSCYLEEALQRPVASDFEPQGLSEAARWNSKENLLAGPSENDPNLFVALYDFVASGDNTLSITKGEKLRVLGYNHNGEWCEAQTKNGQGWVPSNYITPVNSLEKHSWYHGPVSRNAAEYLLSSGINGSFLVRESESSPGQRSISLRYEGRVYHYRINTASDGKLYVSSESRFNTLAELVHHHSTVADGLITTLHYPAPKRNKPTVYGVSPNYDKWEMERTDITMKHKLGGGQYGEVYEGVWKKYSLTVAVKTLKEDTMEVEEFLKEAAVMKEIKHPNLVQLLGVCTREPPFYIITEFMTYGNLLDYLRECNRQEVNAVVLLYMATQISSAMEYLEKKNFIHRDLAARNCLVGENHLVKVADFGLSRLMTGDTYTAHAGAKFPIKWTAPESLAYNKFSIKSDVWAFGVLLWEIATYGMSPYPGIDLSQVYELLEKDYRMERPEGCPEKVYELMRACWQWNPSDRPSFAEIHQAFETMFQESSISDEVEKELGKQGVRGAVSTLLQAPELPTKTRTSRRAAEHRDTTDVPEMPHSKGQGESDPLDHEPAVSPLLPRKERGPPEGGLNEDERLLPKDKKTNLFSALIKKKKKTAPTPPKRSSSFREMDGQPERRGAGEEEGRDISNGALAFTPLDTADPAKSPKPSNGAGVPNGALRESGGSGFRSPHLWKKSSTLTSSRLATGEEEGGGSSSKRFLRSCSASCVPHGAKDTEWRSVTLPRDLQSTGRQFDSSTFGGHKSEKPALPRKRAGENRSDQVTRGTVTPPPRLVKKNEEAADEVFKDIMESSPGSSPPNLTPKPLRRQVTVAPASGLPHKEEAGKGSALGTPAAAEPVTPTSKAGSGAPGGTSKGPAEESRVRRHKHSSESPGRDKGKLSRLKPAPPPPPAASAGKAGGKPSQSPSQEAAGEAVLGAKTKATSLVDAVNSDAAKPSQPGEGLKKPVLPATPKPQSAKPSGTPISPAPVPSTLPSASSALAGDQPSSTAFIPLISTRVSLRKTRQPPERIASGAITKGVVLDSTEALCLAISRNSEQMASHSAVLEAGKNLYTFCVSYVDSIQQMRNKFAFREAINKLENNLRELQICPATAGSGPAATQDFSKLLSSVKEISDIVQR
Chain of Insulin receptor (P06213 28-758 limits assumed): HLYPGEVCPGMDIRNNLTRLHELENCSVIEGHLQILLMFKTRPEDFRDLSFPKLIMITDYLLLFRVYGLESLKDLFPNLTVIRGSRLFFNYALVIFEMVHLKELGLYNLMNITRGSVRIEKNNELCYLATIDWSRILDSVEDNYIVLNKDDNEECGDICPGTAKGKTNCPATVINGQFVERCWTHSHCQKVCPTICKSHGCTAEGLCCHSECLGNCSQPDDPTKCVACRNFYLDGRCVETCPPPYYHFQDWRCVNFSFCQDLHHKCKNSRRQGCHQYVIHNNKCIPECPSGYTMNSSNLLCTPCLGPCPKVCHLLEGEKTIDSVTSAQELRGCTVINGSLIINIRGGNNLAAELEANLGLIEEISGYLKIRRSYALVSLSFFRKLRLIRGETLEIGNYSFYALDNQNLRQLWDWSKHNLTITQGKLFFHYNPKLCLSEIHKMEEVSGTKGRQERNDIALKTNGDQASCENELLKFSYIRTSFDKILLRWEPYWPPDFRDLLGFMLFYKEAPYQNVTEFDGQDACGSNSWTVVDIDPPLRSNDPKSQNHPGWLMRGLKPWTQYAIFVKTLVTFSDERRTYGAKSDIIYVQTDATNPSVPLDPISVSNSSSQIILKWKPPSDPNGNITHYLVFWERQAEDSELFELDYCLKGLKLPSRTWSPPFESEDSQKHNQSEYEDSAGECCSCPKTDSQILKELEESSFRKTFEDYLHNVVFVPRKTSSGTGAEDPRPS
Chain of Insulin receptor (P06213 763-1382 limits assumed): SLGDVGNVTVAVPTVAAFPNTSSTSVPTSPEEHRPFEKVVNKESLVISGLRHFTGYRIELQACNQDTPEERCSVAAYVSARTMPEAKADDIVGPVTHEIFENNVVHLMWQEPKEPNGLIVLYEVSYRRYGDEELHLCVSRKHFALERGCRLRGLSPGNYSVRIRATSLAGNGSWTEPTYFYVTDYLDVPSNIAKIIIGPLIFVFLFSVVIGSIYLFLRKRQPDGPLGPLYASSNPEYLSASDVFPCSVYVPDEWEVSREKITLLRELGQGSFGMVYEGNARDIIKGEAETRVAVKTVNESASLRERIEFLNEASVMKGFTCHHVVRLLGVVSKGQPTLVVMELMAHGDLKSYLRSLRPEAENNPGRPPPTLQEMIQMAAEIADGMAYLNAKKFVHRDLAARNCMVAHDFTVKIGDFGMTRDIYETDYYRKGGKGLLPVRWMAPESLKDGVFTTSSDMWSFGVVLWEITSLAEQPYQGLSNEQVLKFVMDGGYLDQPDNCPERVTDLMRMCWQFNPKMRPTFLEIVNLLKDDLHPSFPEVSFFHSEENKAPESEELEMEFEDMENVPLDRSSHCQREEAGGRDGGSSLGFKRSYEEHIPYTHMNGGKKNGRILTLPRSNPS
Chain of Glycogen synthase kinase-3 beta (P49841 whole entry): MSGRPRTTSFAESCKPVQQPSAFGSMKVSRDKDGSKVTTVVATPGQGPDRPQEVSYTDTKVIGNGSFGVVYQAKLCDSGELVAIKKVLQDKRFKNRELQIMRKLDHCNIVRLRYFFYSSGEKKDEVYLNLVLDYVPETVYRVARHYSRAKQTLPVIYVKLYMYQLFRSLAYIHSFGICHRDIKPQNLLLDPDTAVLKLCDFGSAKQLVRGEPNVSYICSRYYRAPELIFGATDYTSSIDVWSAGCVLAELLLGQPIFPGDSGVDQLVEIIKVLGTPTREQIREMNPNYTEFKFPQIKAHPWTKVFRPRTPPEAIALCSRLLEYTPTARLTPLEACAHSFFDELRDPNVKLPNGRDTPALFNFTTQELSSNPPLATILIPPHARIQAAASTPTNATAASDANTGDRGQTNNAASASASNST
Chain of Tyrosine-protein kinase Yes (P07947 whole entry): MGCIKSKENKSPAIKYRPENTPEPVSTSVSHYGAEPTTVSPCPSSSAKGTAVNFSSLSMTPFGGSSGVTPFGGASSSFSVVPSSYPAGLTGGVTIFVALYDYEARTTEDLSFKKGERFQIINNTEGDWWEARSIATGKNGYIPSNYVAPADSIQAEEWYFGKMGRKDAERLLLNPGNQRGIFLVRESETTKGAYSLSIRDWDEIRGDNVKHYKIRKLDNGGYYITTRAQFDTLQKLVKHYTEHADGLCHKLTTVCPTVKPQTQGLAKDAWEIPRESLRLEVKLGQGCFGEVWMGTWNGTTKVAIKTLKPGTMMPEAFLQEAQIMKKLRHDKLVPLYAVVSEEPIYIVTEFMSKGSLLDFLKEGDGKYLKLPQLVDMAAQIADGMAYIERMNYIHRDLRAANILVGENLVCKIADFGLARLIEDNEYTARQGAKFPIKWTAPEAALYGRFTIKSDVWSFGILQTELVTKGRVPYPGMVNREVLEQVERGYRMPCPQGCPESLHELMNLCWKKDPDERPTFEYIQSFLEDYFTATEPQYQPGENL

IC50 [1] [µM] | IC50 [2] [µM] | microsomal CLint at 5 µM [3] [µL/min/mg] | CL/F [7] [mL/min/kg] | IC50 [8] [µM] | IC50 [10] [µM] | AUC(0-t) at 24 h [11] [ng·h/mL] | IC50 [12] [µM] | IC50 [13] [µM] | IC50 [16] [µM] | IC50 [17] [µM] | IC50 [21] [µM] | Structure (SMILES) | IC50 [4] [µM] | Activity [5] | inhibition at 4 µM [9] [%] | IC50 [14] [µM] | IC50 [15] [µM] | IC50 [18] [µM] | inhibition at 20 µM [19] [%] | IC50 [20] [µM] | also measured
27 | > 50 | 12 | 5.6 | 18 | 63 | 90200 | 30 | > 50 | > 50 | > 50 | > 50 | COc1ccc(C(=O)NC[C@H](O)CO)cc1/C=C/c1ccc(Cl)cc1 | 67 | Non-toxic | 41 | 0.25 | 12 | 1.4 | 93 | 21 | bioavailability [6]: 90%; IC50 [22]: 28 µM; IC50 [23]: 15 µM; IC50 [24]: > 50 µM; IC50 [25]: 26 µM; IC50 [26]: > 50 µM; IC50 [27]: 21 µM; IC50 [28]: 15 µM; IC50 [29]: 63 µM
29 | > 50 | 7 | 5.8 | 13 | 55 | 86400 | 19 | > 50 | > 50 | > 50 | > 50 | COc1ccc(C(=O)NC[C@@H](O)CO)cc1/C=C/c1ccc(Cl)cc1 | 47 | Non-toxic | 38 | 0.48 | 9.5 | 0.92 | 86 | 8.6 | TGI [30]: Active; TGI [31]: Active; bioavailability [32]: 100%; IC50 [22]: 19 µM; IC50 [23]: 4.9 µM; IC50 [24]: > 50 µM; IC50 [25]: 5.7 µM; IC50 [26]: > 50 µM; IC50 [27]: 23 µM; IC50 [28]: 7 µM; IC50 [29]: 65 µM
